Measured values of several laboratories.
Compare with care: the assays were run in different laboratories.
PTGS2: Prostaglandin G/H synthase 2 (PTGS2, Homo sapiens, UniProt P35354)
DYRK3: Dual specificity tyrosine-phosphorylation-regulated kinase 3 (DYRK3, Homo sapiens, UniProt O43781)
BRDT BD1: Bromodomain testis-specific protein, BD1 (BRDT, Homo sapiens, UniProt Q58F21)

SMILES	target	read-out	action	method	concentration	measurement	result
O=C(O)c1ccc(O)cc1	PTGS2	enzyme activity	inhibitor		15.63 µg/mL	inhibition	100%
Oc1ccc(-c2nc(-c3ccncc3)c(-c3ccc(F)cc3)[nH]2)cc1	Transcription intermediary factor 1-beta (TRIM28, Homo sapiens, UniProt Q13263)	thermal stability		DSF	10 µM	ΔTm	-0.03 °C
O=C(O)c1ccc2c(c1)nc(Nc1cccc(F)c1)c1ccncc12	DYRK3	enzyme activity	inhibitor	radiometric	1 µM	remaining activity	0%
O=c1cc(-c2ccc(O)cc2)oc2cc(O)cc(O)c12	PTGS2	enzyme activity	inhibitor		0.98 µg/mL	inhibition	28.2%
Cc1cnc(Nc2ccc(OCCN3CCCC3)cc2)nc1Nc1cccc(S(=O)(=O)NC(C)(C)C)c1	CREB-binding protein (CREBBP, Homo sapiens, UniProt Q92793)	thermal stability		DSF	10 µM	ΔTm	2.06 °C
COc1ccc(-c2cc(=O)c3c(O)cc(O[C@@H]4O[C@H](CO)[C@@H](O)[C@H](O)[C@H]4O)cc3o2)cc1O	PTGS2	enzyme activity	inhibitor		3.9 µg/mL	inhibition	100%
O=C(O)c1ccc2c(c1)nc(Nc1cccc(F)c1)c1ncncc12	Homeodomain-interacting protein kinase 2 (HIPK2, Homo sapiens, UniProt Q9H2X6)	enzyme activity	inhibitor	radiometric	1 µM	remaining activity	-1%
Cc1cc2c(cc1N1C(=O)c3cccc4c(Cl)ccc(c34)C1=O)n(C)c(=O)n2C	BRDT BD1	thermal stability		DSF	10 µM	ΔTm	-1 °C
O=C(O)c1ccc2c(c1)nc(NCCc1ccccc1)c1ccncc12	DYRK3	enzyme activity	inhibitor	radiometric	1 µM	remaining activity	3%
NS(=O)(=O)c1ccc(Nc2nc(-c3ccc(F)cc3)c3ccccc3n2)cc1	BRDT BD1	binding		competition with immobilised ligand	1 µM	remaining binding	6%
